Screens from PubChem.
A selection: hits, their analogues and other compounds. The true share with any hit is near 3.8%.
RGS4 inh = RGS4 inhibitors, primary screen, cell-based, HEK293 M3R inducible RGS4, calcium flux; Regulator of G-protein signaling 4 (Homo sapiens), P49798; Fluo-4 calcium flux; active compounds read high; triggered by carbachol at its EC20; B-score at 10 µM; 0.45% of 310,000 active; AID 463165, 2010;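 active = B-score, a plate-corrected calcium signal, over three deviations above library mean, with baseline fluorescence within five deviations of library mean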;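 also: RGS4 expression induced by doxycycline in cells with stable M3 receptor; B-score is computed from the integrated fluorescence ratio over baseline after carbachol; higher B-score means a larger calcium signal and so more RGS4 inhibition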
Target sequence (P49798 whole entry, looked up): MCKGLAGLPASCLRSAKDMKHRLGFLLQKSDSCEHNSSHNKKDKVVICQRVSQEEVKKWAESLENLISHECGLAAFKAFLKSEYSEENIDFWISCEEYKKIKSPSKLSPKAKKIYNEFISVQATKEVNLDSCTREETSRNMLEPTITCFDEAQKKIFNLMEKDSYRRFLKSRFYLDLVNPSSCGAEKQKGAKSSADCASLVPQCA
MrgX1 PAM = positive allosteric modulators of MrgX1, primary screen, HEK293 cells, Fluo-4 calcium flux. Mas-related G-protein coupled receptor member X1 (Homo sapiens), Q96LB2. FDSS; active compounds read high. B-score at 10 µM. 0.63% of 310,000 active;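 active = plate-corrected calcium response at least 3 library SD above typical, normal starting fluorescence, not activating the receptor alone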;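 also: compound read alongside a low EC10 to EC30 dose of BAM8-22 agonist; peak minus trough fluorescence over baseline measured at the second addition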
Target sequence (Q96LB2 whole entry, looked up): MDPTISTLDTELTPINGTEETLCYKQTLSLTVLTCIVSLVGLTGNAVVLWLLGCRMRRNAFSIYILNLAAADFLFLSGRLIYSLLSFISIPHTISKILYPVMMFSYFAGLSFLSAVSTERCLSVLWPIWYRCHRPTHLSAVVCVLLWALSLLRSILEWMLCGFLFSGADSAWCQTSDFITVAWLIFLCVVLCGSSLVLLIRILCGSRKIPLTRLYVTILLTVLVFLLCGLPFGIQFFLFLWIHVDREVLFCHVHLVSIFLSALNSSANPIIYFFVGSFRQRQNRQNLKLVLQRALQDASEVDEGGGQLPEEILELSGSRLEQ
MrgX1 antag = antagonists of human MrgX1 receptor, primary screen, HEK293 cells, Fluo-4 calcium flux; Mas-related G-protein coupled receptor member X1 (Homo sapiens), Q96LB2; BAM8-22 antagonism; active compounds read low; B-score at 10 µM; 1.3% of 310,000 active; AID 588676, 2011;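 active = calcium-response B-score plate-corrected more than 3 library SD below zero, starting fluorescence within 5 deviations, no agonist response on first addition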;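 also: peak minus trough fluorescence over baseline after final BAM8-22 challenge near maximal dose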
MrgX1 agonist = agonists of human MrgX1 receptor, primary screen, HEK293 cells, Fluo-4 calcium flux. B-score at 10 µM. 0.44% of 310,000 active. Fluo-4 calcium fluorescence, agonist mode; active compounds read high. AID 588627, 2011;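 active = calcium response B-score plate-corrected fluorescence ratio at least 3 library SD, with starting fluorescence B-score inside 5 SD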
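Material: HEK293 cells stably expressing human MrgX1 receptor | Quantity: 15,000 cells per well | Times: Cells plated overnight, dye loaded 0.5 h 37 °C, 0.5 h room temperature | Measured by: Kinetic Fluo-4 NW fluorescence of intracellular calcium | Control set: Positive and negative controls per plate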
Hep lipid drop = inhibitors of hepatocyte lipid droplet formation, primary screen, imaging, high-throughput imaging, BODIPY stain; AID 1656, 2009; AML12 mouse hepatocytes, oleate lipid droplets; inhibition, % at 6.5 µM; 0.4% of 240,000 active;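 active = lipid droplet intensity inhibited by at least 50%, with more than 500 cells counted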
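Material: mouse AML12 hepatocyte cell line, fixed after treatment; Timing: compound with oleate, overnight; Technique: high-content imaging of BODIPY-stained droplets and DAPI nuclei; Probe or stimulus: oleate, 100 µM final; Dosing: compound at 6.5 µM only.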
RGS4 pot = RGS4 potentiators or activators, primary screen, cell-based, HEK293 M3R inducible RGS4, calcium flux. 0.92% of 310,000 active. carbachol calcium flux Fluo4; active compounds read low. B-score at 10 µM;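 active = B-score of the integrated calcium signal more than 4 SD below the library mean, with starting fluorescence not abnormally high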;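 also: negative B-score means reduced calcium response which marks RGS4 activation or potentiation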
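Reagent: ECmax carbachol challenge; Test system: M3R-expressing HEK293 line, RGS4 induced by doxycycline; Schedule: overnight RGS4 induction, 30 min dye load 37 °C, 20 min compound RT; Detection: calcium dye Fluo4 fluorescence; Read-out: Agonist-evoked peak-minus-minimum fluorescence over baseline, integrated ratio, B score.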
MrgX1 antag conf = MrgX1 receptor antagonists, duplicate retest, confirmation, HEK293 cells, Fluo-4 calcium flux. shares compounds with MrgX1 antag. BAM8-22 calcium flux; active compounds read low. remaining BAM8-22 calcium response % of control (active compounds read low), % at 10 µM. 19% of 2,300 active;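 active = remaining agonist calcium response no higher than 100% minus 3 SD of agonist-only control wells, with starting fluorescence near control levels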;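 also: agonist BAM8-22 given at a near maximal EC90 to ECmax level; peak minus minimum fluorescence divided by baseline after agonist addition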
HEK293 Ca flux = nonspecific calcium signal in parental HEK293, confirmation, counter-screen for MrgX1 antagonist project, parental HEK293 cells, Fluo-4 calcium flux; shares compounds with MrgX1 antag; Fluo-4 calcium fluorescence, FDSS; fluorescence ratio F(max-min)/F0 at 10 µM; 2% of 4,000 active; AID 624111, 2012;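 active = duplicate-averaged calcium fluorescence ratio at least three times the standard deviation of buffer wells, a nonspecific response in parental cells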
HEK293 Ca counter = calcium response in parental HEK293 cells, primary screen, counter-screen for MrgX1 allosteric activator project, cell-based, Fluo-4 calcium flux, duplicate | shares compounds with MrgX1 antag | Fluo-4 fluorescence ratio; active compounds read high | fluorescence ratio F(max-min)/F0 at 10 µM | 0.4% of 4,000 active | AID 624114, 2012;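 active = calcium fluorescence ratio, averaged over duplicates, at least 3 SD of the buffer-well ratio, meaning a nonspecific response in receptor-free cells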;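 also: untransfected parental HEK293 lacking MrgX1 used as counterscreen for MrgX1 allosteric activators; fluorescence change taken during the second addition on a kinetic imager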
HEK293 Ca cntr2 = calcium response in parental HEK293 cells, primary screen, counter-screen for MrgX1 agonist project, cell-based, Fluo-4 calcium flux, duplicate, agonist mode | shares compounds with MrgX1 antag | Fluo-4 calcium fluorescence (FDSS); active compounds read high | fluorescence ratio F(max-min)/F0 at 10 µM | 8.7% of 4,000 active;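 active = calcium fluorescence ratio at least three times the spread of buffer wells, meaning a non-specific response in parental cells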
Each line names hits and unclear results; the compound was inactive in the other large screens (follow-up assays come after a bar, where shown).

O=C(NCCCN1CCOCC1)c1c(F)c(F)c(F)c(F)c1F	none
COc1ccc(C(CNC(=O)c2oc3ccc(OC)cc3c2C)N2CCCC2)cc1 (stereo not drawn)	none (no result: Hep lipid drop)
CN(C)CC/C=C1\c2ccc(F)cc2Sc2cc(F)c(Cl)cc21	none (no result: Hep lipid drop)
CCc1cc2c(=O)[nH]c(-c3ccncc3)nc2s1	MrgX1 antag -6.6 | MrgX1 antag conf inactive | HEK293 Ca flux inactive | HEK293 Ca counter inactive | HEK293 Ca cntr2 inactive
CCOC(=O)CN1C(=O)C(C)(C)Oc2ccc(C(=O)NC(C)(C)CC)cc21	MrgX1 antag -5.3 (no result: Hep lipid drop) | MrgX1 antag conf inactive | HEK293 Ca flux inactive | HEK293 Ca counter inactive | HEK293 Ca cntr2 inactive
CS(=O)(=O)c1ccccc1-c1nnc(NC(=O)C2=COCCO2)o1	none (no result: Hep lipid drop)
COc1ccc(OC)c(C(C)NC(=O)Nc2cccc(C(C)=O)c2)c1 (stereo not drawn)	MrgX1 antag -10 | MrgX1 antag conf inactive | HEK293 Ca flux inactive | HEK293 Ca counter inactive | HEK293 Ca cntr2 inactive
CCCCC[n+]1cccc2c3ccccc3ccc21	none
Cc1ccc(S(=O)(=O)N(C)C)cc1NC(=S)NC(=O)C12CC3CC(CC(C3)C1)C2	MrgX1 antag -6.6 | MrgX1 antag conf inactive | HEK293 Ca flux inactive | HEK293 Ca counter inactive | HEK293 Ca cntr2 inactive
CCOC(=O)c1c(C)[nH]c(N=Nc2ccc(C)cc2C)c1C	none (no result: Hep lipid drop)
COc1ccccc1CN(C)C(=O)c1cc(-c2cc(OC)c(OC)c(OC)c2)nc2ccccc12	none
COc1ccc(-n2nc3c(c2NC(=O)c2ccc4c(c2)OCO4)CS(=O)(=O)C3)cc1	none
CCOc1ccc(C2/C(=C(/O)c3ccc(S(=O)(=O)N4CCCCC4)cc3)C(=O)C(=O)N2CCCOC)cc1OC (stereo not drawn)	none
Cn1c(=O)oc2cc(S(=O)(=O)NCCC(=O)N3CCc4ccccc43)ccc21	MrgX1 antag -5.1 (no result: Hep lipid drop) | MrgX1 antag conf inactive | HEK293 Ca flux inactive | HEK293 Ca counter inactive | HEK293 Ca cntr2 inactive
CC(=O)c1sc(NC(=O)CN2C(=O)NC3(CCCC3)C2=O)nc1-c1ccccc1	MrgX1 antag -6.4 (no result: Hep lipid drop) | MrgX1 antag conf inactive | HEK293 Ca flux inactive | HEK293 Ca counter inactive | HEK293 Ca cntr2 inactive
Cc1ccc(/C(=N\S(=O)(=O)c2ccc(Br)cc2)Nc2ccccc2C)cc1	none
COC(=O)c1ccc(CN2CCC(CO)(Cc3cccc(OC)c3)CC2)cc1	none
Cc1nnc(NC(=O)CSc2nnc(CCc3nc4ccccc4[nH]3)n2C)s1	MrgX1 antag -4.6 (no result: Hep lipid drop) | MrgX1 antag conf inactive | HEK293 Ca flux inactive | HEK293 Ca counter inactive | HEK293 Ca cntr2 inactive
O=C(NCCc1cn2ccsc2n1)c1cccs1	MrgX1 antag -6.3 | MrgX1 antag conf inactive | HEK293 Ca flux inactive | HEK293 Ca counter inactive | HEK293 Ca cntr2 inactive
CCC1=NN2C(=N)/C(=C\c3cccn3-c3ccc(Br)cc3)C(=O)N=C2S1	none (no result: MrgX1 PAM, MrgX1 antag, MrgX1 agonist)
CCOc1ccccc1NC(=O)CCC(=O)Nc1ccc2nc(N3CCN(C)CC3)cc(C)c2c1	MrgX1 antag -5.1 (no result: Hep lipid drop) | MrgX1 antag conf inactive | HEK293 Ca flux inactive | HEK293 Ca counter inactive | HEK293 Ca cntr2 inactive
COc1ccc(Nc2nc(NCCO)nc(N3CCCC3)n2)cc1	MrgX1 antag -5.5 (no result: Hep lipid drop) | MrgX1 antag conf inactive | HEK293 Ca flux inactive | HEK293 Ca counter inactive | HEK293 Ca cntr2 inactive
CC(C)c1cc2c(c(O)c1O)[C@@]13CCCC(C)(C)C1CC2OC3=O (stereo partly drawn)	MrgX1 antag -4.5 | MrgX1 antag conf 76% | HEK293 Ca flux inactive | HEK293 Ca counter inactive | HEK293 Ca cntr2 inactive
CCN1C(=O)C(CC(=O)NCc2ccc(Cl)cc2)N(CC)C1=O (stereo not drawn)	MrgX1 antag -5.1 | MrgX1 antag conf inactive | HEK293 Ca flux inactive | HEK293 Ca counter inactive | HEK293 Ca cntr2 inactive
CC(=O)c1ccc(-c2ccc(C(=O)NCC(c3ccc(F)cc3)N3CCOCC3)o2)cc1 (stereo not drawn)	MrgX1 antag -8 (no result: Hep lipid drop) | MrgX1 antag conf 60% | HEK293 Ca flux inactive | HEK293 Ca counter inactive | HEK293 Ca cntr2 inactive
CCOC(=O)c1cnc2c(-c3ccccc3OC)c(C)nn2c1C	none
COc1ccc(CCn2c(=N)c(C(=O)NC3CCCC3)cc3c(=O)n4cccc(C)c4nc32)cc1	none
COC(c1ccccc1)c1nnc(CCC(=O)N2CCN(C3CCCC3)CC2)o1 (stereo not drawn)	MrgX1 antag -6.32 | MrgX1 antag conf inactive | HEK293 Ca flux inactive | HEK293 Ca counter inactive | HEK293 Ca cntr2 inactive
CCOC(=O)CCc1c(C)nc2cc(-c3ccc(Cl)cc3)[nH]n2c1=O	MrgX1 antag -6 | MrgX1 antag conf inactive | HEK293 Ca flux inactive | HEK293 Ca counter inactive | HEK293 Ca cntr2 inactive
Cc1sc2ncn(CCC(=O)O)c(=O)c2c1C	none (no result: Hep lipid drop)
COc1cccc(CN(C)C(=S)Nc2cccc(C)c2)c1	MrgX1 antag -4.9 | MrgX1 antag conf inactive | HEK293 Ca flux inactive | HEK293 Ca counter inactive | HEK293 Ca cntr2 inactive
COc1ccc(CCNC(=O)c2ccc(OC)c(OC)c2)cc1OC	MrgX1 antag -6.8 (no result: Hep lipid drop) | MrgX1 antag conf inactive | HEK293 Ca flux inactive | HEK293 Ca counter inactive | HEK293 Ca cntr2 inactive
COc1ccc(N2CC(C(=O)Nc3cc(C(F)(F)F)ccc3N3CCCC3)CC2=O)c(OC)c1 (stereo not drawn)	none (no result: Hep lipid drop)
O=C(NN=C1CCCCCCCCCCC1)c1ccccc1F	none
COc1cccc(C(=O)Nc2cccnc2)c1	MrgX1 antag -5 | MrgX1 antag conf inactive | HEK293 Ca flux inactive | HEK293 Ca counter inactive | HEK293 Ca cntr2 inactive
COc1ccccc1NC(=O)CSc1nc(N)cc(N)n1	MrgX1 antag -5.5 | MrgX1 antag conf inactive | HEK293 Ca flux inactive | HEK293 Ca counter inactive | HEK293 Ca cntr2 inactive
Cc1ccc(NC(=O)Cn2cc(C(=O)C3CC3)c3ccccc32)c(C)c1	none
O=C(NCc1cccnc1)c1ccc(COc2ccccc2Br)cc1	none
